In ChEMBL document CHEMBL4396897, “Potent 5-Cyano-6-phenyl-pyrimidin-Based Derivatives Targeting DCN1-UBE2M Interaction” (J Med Chem, 2019):
Calls of active or inactive are those of the source. The rule behind the calls is not given here.

Assays:
[1] = target: T1, DCN1-like protein 4 (Homo sapiens, UniProt Q92564); assay: Binding affinity to N-terminal GST tagged recombinant DCN4 (unknown origin) (102 to 292 residues) expressed in Escherichia coli BL21(DE3) assessed as reduction in DCN1/FAM-labelled N-terminal acetylated UBE2M (1 to 21 residues) protein-protein interaction after 30 mins by HTRF assay
T1 sequence (Q92564 whole entry): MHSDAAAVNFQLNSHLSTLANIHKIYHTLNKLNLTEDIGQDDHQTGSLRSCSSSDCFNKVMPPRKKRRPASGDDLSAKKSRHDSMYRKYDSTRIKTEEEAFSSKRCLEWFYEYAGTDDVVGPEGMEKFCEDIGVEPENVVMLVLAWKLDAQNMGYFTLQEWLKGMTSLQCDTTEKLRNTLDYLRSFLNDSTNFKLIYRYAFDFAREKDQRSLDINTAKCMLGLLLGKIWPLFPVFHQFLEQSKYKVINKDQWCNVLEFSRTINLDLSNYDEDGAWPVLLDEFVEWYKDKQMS
In short: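 HTRF competition: 5nM GST-tagged DCN (1-5) and 5nM AcUBE2M1-21-biotin peptide, with streptavidin-XL665 and anti-GST cryptate, in 100mM phosphate buffer pH 6.5 with 0.02% Tween-20. Cocktail pre-incubated 30min at room temperature, compound added, then 30min more. Excitation 320nm, emission 615/665nm. Ki from three independent repeats, mean ± SD.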

[2] = system: PC-9; assay: Induction of apoptosis in human PC9 cells assessed as early apoptotic cells at 10 uM after 48 hrs by Annexin V-FITC/propidium iodide staining based flow cytometry (reference value: 1.36%); format: functional
In short: (§1)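 PC9 cells seeded in 6-well plates (1~2×10^6 cells/mL), incubated overnight, then exposed to 0, 2.5, 5 or 10µM compound for 48h. Harvested cells stained with Annexin-V-FITC/PI for 30 min and analysed by flow cytometry. Three individual experiments; means ± SD.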

[3] = system: A549; assay: Induction of apoptosis in human A549 cells assessed as early apoptotic cells at 2.5 uM after 48 hrs by Annexin V-FITC/propidium iodide staining based flow cytometry (reference value: 3.63%); format: functional
[4] = system: A549; assay: Induction of apoptosis in human A549 cells assessed as necrotic cells at 10 uM after 48 hrs by Annexin V-FITC/propidium iodide staining based flow cytometry (reference value: 0.88%); format: functional
[5] = system: NCI-H1975; assay: Induction of apoptosis in human NCI-NCI-H1975 cells assessed as viable cells at 10 uM after 48 hrs by Annexin V-FITC/propidium iodide staining based flow cytometry (reference value: 96.1%); format: functional; details: NCI-H1975, 48 h, read-out: Activity
[6] = system: MCF7; assay: Antiproliferative activity against human MCF7 after 72 hrs by MTT assay; format: functional, cell-based; details: MCF7, 72 h
In short: (§2)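 MTT viability assay: cells seeded at 2~5×10^3 per well, exposed to serial dilutions of compound for 72h, then MTT (5 mg/mL in PBS) added for 4h at 37°C. Formazan dissolved in DMSO and read at 490nm. IC50 reported as mean ± SD of three independent experiments.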

[7] = system: ECa-109 cell line; assay: Antiproliferative activity against human EC109 after 72 hrs by MTT assay; format: functional, cell-based; in short: as §2
[8] = system: NCI-H1975; assay: Effect on NQO1 accumulation in human NCI-H1975 cells transfected with DCN1 siRNA3 by densitometric method; format: functional, cell-based
In short: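 H1975 or PC9 cells seeded in 6-well plates for 16-24h, transfected with DCN1 siRNA#3 by lipofection, with or without compound, and collected three days later. Western blot for Cullin3, DCN1, NRF2, HO-1 and NQO1, with densitometry normalized to GAPDH. Three individual experiments, means ± SD.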

[9] = target: T2, NEDD8-activating enzyme E1 catalytic subunit (Homo sapiens) (UniProt Q8TBC4); assay: Inhibition of NEDD8-activating enzyme E1C (unknown origin) assessed as effect on NEDD8/UBE2M complex formation up to 100 uM pre-incubated for 10 mins followed by Mg-ATP addition after 60 mins by SDS-PAGE analysis
T2 sequence (whole entry): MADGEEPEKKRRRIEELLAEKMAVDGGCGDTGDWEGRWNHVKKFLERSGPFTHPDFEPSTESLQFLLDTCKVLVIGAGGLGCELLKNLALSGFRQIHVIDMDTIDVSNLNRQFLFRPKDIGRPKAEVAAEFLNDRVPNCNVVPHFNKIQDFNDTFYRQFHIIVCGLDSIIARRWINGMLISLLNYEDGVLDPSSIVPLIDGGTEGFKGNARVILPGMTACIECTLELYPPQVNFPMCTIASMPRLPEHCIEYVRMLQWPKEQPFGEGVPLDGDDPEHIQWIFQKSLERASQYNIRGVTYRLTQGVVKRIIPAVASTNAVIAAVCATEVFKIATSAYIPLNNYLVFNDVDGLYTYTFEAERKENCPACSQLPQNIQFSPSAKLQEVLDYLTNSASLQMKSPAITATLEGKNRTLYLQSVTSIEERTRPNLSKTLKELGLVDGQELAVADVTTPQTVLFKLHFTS
In short: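 Cell-free NEDD8~UBE2M formation: NEDD8 E1 mixed with NEDD8, UBE2M and compound (10 and 20µM reference inhibitor, or 1, 10 and 100µM test compound) in reaction buffer, 10 min at room temperature. Started with Mg-ATP, incubated 60 min at 37°C, then 1mM DTT and non-reducing loading buffer added. Resolved on 12% SDS-PAGE.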

[10] = system: A549; assay: Induction of apoptosis in human A549 cells assessed as early apoptotic cells at 10 uM after 48 hrs by Annexin V-FITC/propidium iodide staining based flow cytometry (reference value: 3.63%); format: functional
[11] = system: PC-9; assay: Induction of apoptosis in human PC9 cells assessed as early apoptotic cells at 5 uM after 48 hrs by Annexin V-FITC/propidium iodide staining based flow cytometry (reference value: 1.36%); format: functional; in short: as §1
[12] = system: A549; assay: Induction of apoptosis in human A549 cells assessed as necrotic cells at 5 uM after 48 hrs by Annexin V-FITC/propidium iodide staining based flow cytometry (reference value: 0.88%); format: functional
[13] = system: A549; assay: Induction of apoptosis in human A549 cells assessed as viable cells at 5 uM after 48 hrs by Annexin V-FITC/propidium iodide staining based flow cytometry (reference value: 92.9%); format: functional; details: A549, 48 h, read-out: Activity
[14] = system: NCI-H1975; assay: Antiproliferative activity against human NCI-NCI-H1975 by MTT assay; format: functional, cell-based; details: TDE = time-dependent effect
[15] = system: PC-9; assay: Induction of apoptosis in human PC9 cells assessed as viable cells at 10 uM after 48 hrs by Annexin V-FITC/propidium iodide staining based flow cytometry (reference value: 95.7%); format: functional; details: PC-9, 48 h, read-out: Activity; in short: as §1
[16] = system: PC-9; assay: Induction of apoptosis in human PC9 cells assessed as viable cells at 2.5 uM after 48 hrs by Annexin V-FITC/propidium iodide staining based flow cytometry (reference value: 95.7%); format: functional; details: PC-9, 48 h, read-out: Activity; in short: as §1
[17] = system: A549; assay: Induction of apoptosis in human A549 cells assessed as late apoptotic cells at 10 uM after 48 hrs by Annexin V-FITC/propidium iodide staining based flow cytometry (reference value: 2.61%); format: functional
[18] = system: PC-9; assay: Induction of apoptosis in human PC9 cells assessed as necrotic cells at 5 uM after 48 hrs by Annexin V-FITC/propidium iodide staining based flow cytometry (reference value: 1.34%); format: functional; in short: as §1

Ki [1]: 0.807 µM
IC50 [6]: 2.2 µM
inhibition [9]: inactive
SMILES: C#CCSc1nc(Sc2nccs2)c(C#N)c(-c2ccc(C)cc2)n1
Activity [2]: 1.97%
Activity [3]: 6.21%
Activity [4]: 0.72%
viability at 10 µM [5]: 17.1%
Activity [7]: Active
Activity [8]: inactive
Activity [10]: 2.52%
Activity [11]: 8.15%
Activity [12]: 7.02%
viability at 5 µM [13]: 52.6%
Activity [14]: Tde
viability at 10 µM [15]: 23.4%
viability at 2.5 µM [16]: 69.3%
Activity [17]: 81.1%
Activity [18]: 5.29%
